Results: ChEMBL document CHEMBL1123945, “Dimethylsulfonium and thiolanium analogues of the muscarinic agent oxotremorine” (J Med Chem, 1988)

Assays:
[1] = (§1) Acute toxicity was measured in mice; settings: mouse, in vivo
In short: (§2)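 Male Swiss-Webster mice, 24-30 g. Drug dissolved in 0.9% NaCl, given iv in the tail. LD50 estimated by the up-and-down method, using six or more animals per determination. Mortality counted at 1 h.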

[2] = tested on: Mus musculus; assay: Sialalogic activity was measured in mice after intravenous administration; format: functional
In short: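 Male Swiss-Webster mice (24–30 g). Drugs in 0.9% NaCl given iv in the tail. Salivation was scored by blotting the mouth onto absorbent tissue during the first 10 min. ED50 by the up-and-down method, six or more animals per determination.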

[3] = In vitro nicotinic activity was measured on frog rectus abdominis; format: functional, tissue-based, Rectus abdominis muscle
In short: (§3)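 Frog rectus abdominis in aerated Clark-Ringer solution pH 7.4 at 22 °C. Noncumulative concentration–response curves, 5 min exposure per concentration. Isotonic contractions recorded.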

[4] = species on record: Cavia porcellus; assay: Relative efficacy of compound was determined in guinea pig iluem; format: functional
[5] = species on record: Cavia porcellus; assay: Relative efficacy of compound was determined in guinea pig urinary bladder; format: functional
[6] = species on record: Cavia porcellus; assay: Dissociation constant of the drug-receptor complex was measured in guinea pig urinary bladder; format: functional
[7] = species on record: Cavia porcellus; assay: In vitro muscarinic activity was measured on isolated guinea pig urinary bladder; format: functional
In short: (§4)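 Guinea pig urinary bladder strips in Tyrode solution pH 7.4, 37 °C, containing 0.3 mM hexamethonium. Isotonic recording at 1 g tension. Cumulative concentration–response curves, concentration raised stepwise by a factor of 3.16.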

[8] = The equipotent molar ratio (EPMR) relative to oxotremorine on isolated guinea urinary bladder; format: functional; settings: in the assay text read “relative to carbachol” for “relative to oxotremorine”; in short: as §4
[9] = target: T1, Muscarinic acetylcholine receptor (Rattus norvegicus) (UniProt P08482+P08483+P08485+P08911+P10980); assay: High affinity dissociation constant to Muscarinic acetylcholine receptor in rat cerebral cortex; format: tissue-based
[10] = species on record: Cavia porcellus; assay: In vitro muscarinic activity was measured on isolated guinea pig ileum; format: functional
In short: (§5)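 Guinea pig ileum segments in Tyrode solution pH 7.4, 37 °C, with 0.3 mM hexamethonium. Isotonic contractions at 1 g tension. Cumulative concentration–response curves, concentration raised stepwise by a factor of 2.15. Means ± SE over tissues.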

[11] = Equipotent molar ratio measured on frog rectus abdominis; format: functional, Rectus abdominis muscle; in short: as §3
[12] = as §1; format: organism-based; settings: mouse, in vivo; in short: as §2
[13] = target: T1, Muscarinic acetylcholine receptor (Rattus norvegicus); assay: Percentage of high affinity sites was determined in rat cerebral cortex; format: tissue-based
[14] = species on record: Cavia porcellus; assay: Dissociation constant of the drug-receptor complex was measured in guinea pig ileum; format: functional
[15] = The equipotent molar ratio (EPMR) relative to oxotremorine on isolated guinea pig; format: functional; settings: in the assay text read “relative to carbachol” for “relative to oxotremorine”; in short: as §5
[16] = target: T1, Muscarinic acetylcholine receptor (Rattus norvegicus); assay: Low affinity dissociation constant to Muscarinic acetylcholine receptor in rat cerebral cortex; format: tissue-based
[17] = target: Muscarinic acetylcholine receptor; assay: Binding affinity to Muscarinic acetylcholine receptor in rat cerebral cortex; format: tissue-based
[18] = species on record: Cavia porcellus; assay: Relative efficacy of compound was determined was determined in guinea pig bladder; format: functional
[19] = Equipotent molar ratio (EPMR) was measured on frog rectus abdominis; format: functional, Rectus abdominis muscle; in short: as §3
[20] = Ratio of equipotent molar ratio (EPMR) of frog rectus to EPMR of guinea pig ileum; format: functional

SMILES | LD50 [1] | ED50 [2] | EC50 [3] | Efficacy [4] | Efficacy [5] | Kd [6] | EC50 [7] | Ratio [8] | KH [9] | EC50 [10] | Ratio [11] | LD50 [12] | Binding [13] | Kd [14] | Ratio [15] | KL [16] | IC50 [17] | Efficacy [18] | Ratio [19] | Ratio [20]
C[N+](C)(C)CCOC(N)=O.[Cl-] [CARBACHOL] | 1.7 µmol/kg | 0.083 µmol/kg | 3.8 µM | 1 | 1 | – | – | – | – | – | – | – | – | – | – | – | – | – | – | –
O=C1CCCN1CC#CC[S+]1CCCC1.[Cl-] | – | 0.35 µmol/kg | 5 µM | 0.054 | 0.057 | 1.1 µM | 1.2 µM | 2.3 | 0.069 µM | 0.25 µM | 1.4 | 2.2 µmol/kg | 37% | 1.3 µM | 2.1 | 0.99 µM | 0.31 µM | – | – | –
O=C1CCC(=O)N1CC#CC[S+]1CCCC1.[Cl-] | – | – | 66.2 µM | 0.0061 | – | 13.1 µM | – | – | – | 7.9 µM | 18 | 3.5 µmol/kg | – | 7.5 µM | 81 | – | 3.3 µM | – | – | –
C[N+](C)(C)CC#CCN1CCCC1=O.[I-] [OXOTREMORINE METHIODIDE] | – | 0.058 µmol/kg | – | 0.95 | 0.88 | 4.3 µM | 0.37 µM | – | 0.019 µM | 0.023 µM | 2.1 | 1 µmol/kg | 31.3% | 2.9 µM | – | 5.4 µM | 1.2 µM | – | – | –
C[S+](C)CC#CCN1C(=O)CCC1=O.[Cl-] | – | 0.48 µmol/kg | 2600 µM | 0.11 | 0.15 | 5.9 µM | 1.7 µM | 3.7 | 0.19 µM | 0.41 µM | 692 | 70 µmol/kg | 27.4% | 6.9 µM | 4.1 | 12.7 µM | 5.4 µM | – | – | –
C[S+](C)CC#CCN1CCCC1=O.[Cl-] | – | 0.024 µmol/kg | 29 µM | 0.41 | – | 1.3 µM | 0.2 µM | 0.32 | 0.011 µM | 0.029 µM | – | 2.8 µmol/kg | 28.4% | 1.5 µM | 0.24 | 2.2 µM | 0.8 µM | 0.48 | 8.1 | 33.8
